Experiment: Toxicity liver stage against HepG2, at 10uM
Assay type: cell-based
Set-up: test concentration 10 uM, cell line HepG2-A16-CD81EGFP
Conditions: human, HepG2-A16-CD81EGFP cells; read-out: INHIBITION
Procedure, shortened: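 Uninfected HepG2-A16-CD81EGFP cells, 3 × 10^3 per well, 1536-well, plated on prespotted compound at 10 μM final, parasite-free screening media added to match infected plates; puromycin 10 μM positive, DMSO 0.5% negative; run in parallel with 48 h PbLuc assay at 37 °C, 5% CO2; viability by CellTiter-Glo luminescence, normalized to controls.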

| Structure (SMILES) | cytotoxicity at 10 µM [%] |
| --- | --- |
| CCOC(=O)CNC(=O)NCc1cc(C)n(-c2ccccc2OC)c1C | 13.3 |
| CN(CCC(O)c1ccccc1)Cc1nc(-c2ccccc2)no1 (stereo not given) | 7.86 |
| CC(=O)NC1CCCc2c1[nH]c1ccc(F)cc21 (stereo not given) | -4.41 |
| CCCS(=O)(=O)N1C[C@@H]2COC[C@@H](Cc3nc(C)no3)[C@@H]2C1 | 6.34 |
| O=C(O)C1CCCN(C(=O)CCn2ccc3c(Cl)cccc32)C1 (stereo not given) | 11 |
| CC(C)n1[nH]c(=O)c2c1NC(=O)CSC2C1CCCCC1 (stereo not given) | -4.56 |
| CN1CCN(c2nsc(-c3cccnc3)c2C#N)CC1 | 0.916 |
| CCOC(=O)C1CCN(c2cc(C(=O)N3CCOCC3)nc(C)n2)CC1 | -1.07 |
| Cc1nnc(Nc2cccc(C3CCCN(Cc4ncc[nH]4)C3)n2)s1 (stereo not given) | -5.5 |
| O=C(NCc1ccc(CN2CCCC2)cc1)NC1(CO)CCCC1 | -63.4 |
| O=c1oc(-c2ccc(F)cc2)nn1CC1CCOC1 (stereo not given) | 5.53 |
| CC(NC(=O)N1CCCN(CC(F)F)CC1)c1ccco1 (stereo not given) | -6.03 |
| O=C(NC1CCN(C2CC2)CC1)c1cc(Cl)ccc1-n1cnnn1 | 3.43 |
| Cc1noc(C)c1CN(C)Cc1csc(-c2ncccn2)n1 | 16.5 |
| Cc1nccn1-c1ccc(C(C)NCCC(C)C)cc1 (stereo not given) | 15.9 |
| CCc1cnc(CN(C)C(C)C(=O)N2CCc3ccccc3C2)s1 (stereo not given) | 7.2 |
| Cc1c(NC(C)C(C)C)cccc1C(=O)NCc1ccnn1C (stereo not given) | 57.6 |
| Fc1ccc(CNCc2nnc3n2CC(C(F)(F)F)CC3)cc1 (stereo not given) | 6.71 |
| CNS(=O)(=O)c1cccc(C(C)NCc2ccc(C)c(C)c2)c1 (stereo not given) | 3.92 |
| N#Cc1cc(NC(=O)c2ccncc2)ccc1N1CCC(O)CC1 | 7.48 |
| Cc1cc(=O)n2ncnc2n1CC(O)c1ccccc1 (stereo not given) | -7.82 |
| Cc1cn2c(n1)C(CNCc1cccc3c1OCO3)CCC2 (stereo not given) | -0.372 |
| CN1CCN(S(=O)(=O)c2cccc(C#N)c2)c2ccc(F)cc21 | 2.98 |
| Cc1cc(N2CCC(NC(=O)CCC3CCCO3)CC2)nc(C)n1 (stereo not given) | -8.21 |
| OCc1cc2ccccc2nc1NC1CC=CC1 | -56 |
| O=C1CCc2cc(S(=O)(=O)NC(=O)c3ccc4c(c3)COC4)ccc2N1 | 4.82 |
| Clc1cc(Cl)cc(OCCN2CCC(n3cncn3)CC2)c1 | 10.8 |

| Structure (SMILES) | cytotoxicity at 10 µM [%] |
| --- | --- |
| N#Cc1c(Cl)nsc1NCCCN1C(=O)COc2ccccc21 | 22.2 |
| C=C(C)COCCNC(=O)Nc1cccc(Cn2nc(C)nc2C)c1 | 7.64 |
| Cc1nn(C)c(Oc2cccc(F)c2)c1NC(=O)C1CCOCC1 | -3.91 |
| CCN(CC)c1ccc(CNS(=O)(=O)C2CCOCC2)cc1F | -13.4 |
| COC1COC2(CCN(C(=O)c3ccccc3F)CC2)C1 (stereo not given) | -92.4 |
| Cc1occc1C(=O)N1C[C@@H]2CCCO[C@@H]2[C@H](NC(=O)CC2CC2)C1 | -102 |
| Cc1cccc(-c2nnn3c2COC(CNC(=O)N2CCCC2)C3)c1 (stereo not given) | -94.5 |
| Cc1nc(C(=O)N2CC[C@@]3(C[C@@H](NS(C)(=O)=O)CCO3)C2)cs1 | -66 |
| CO[C@@H]1CCN(Cc2cccs2)[C@H]1Cc1ccncc1 | -73.4 |
| CCC(CC)CN1CCC2(CCCN(c3ncccn3)C2)C1 (stereo not given) | -83.5 |
| O=C(c1ccsc1)N1CCc2ncc(Cn3cncn3)n2CC1 | -78 |
| Cn1cc(CNCC2Cn3nnc(-c4ccccc4)c3CO2)cn1 (stereo not given) | -4.66 |
| CCc1nc(C)c(C(=O)N2C[C@@H](C(=O)O)[C@H](C3CC3)C2)s1 | 3.41 |
| CCN(Cc1ccncc1)C1CCCN(Cc2ccc(F)cc2Cl)C1 (stereo not given) | 7.94 |
| Cn1ccnc1C1CCN(S(=O)(=O)c2ccc3[nH]c(=O)[nH]c3c2)CC1 | 4.82 |
| CCc1nc(CNc2nc3c(s2)c(C)nn3C)cs1 | -72 |
| Cc1c(C(C)NCC2CCCC2)cnn1-c1ccc(F)cc1F (stereo not given) | 9 |
| CN(C)c1ccc(C(=O)NCCCc2ccccn2)cn1 | -54 |
| Cc1nc(NC2CCS(=O)(=O)CC2)cc(C2CCCNC2)n1 (stereo not given) | -11 |
| Cc1csc2c(N3CCNC(C(=O)Nc4ccc(F)cc4)C3)ncnc12 (stereo not given) | 12.7 |
| COc1cccc2c1OCC(NCc1cnn(-c3ccccc3)c1)C2 (stereo not given) | -0.517 |
| CC(C)n1cc(C(=O)N2CCN(c3cccc(C(F)(F)F)c3)CC2)cn1 | 5.37 |
| CN(C)Cc1ccc(C(=O)N2CCCC(COc3ccc(F)cc3)C2)o1 (stereo not given) | -12.9 |
| Cn1ccnc1-c1cnn(CC(=O)Nc2ccnn2C)c1 | -10.1 |
| CN1CCCCCC1C(=O)N1CCN(c2ccccc2C#N)CC1 (stereo not given) | -7.17 |
| CCn1nc(C)c(CN2CCCC(c3ccc(C(=O)O)cc3)C2)c1C (stereo not given) | -8.56 |
| Cc1nccc(N[C@H]2CN(C(=O)CN3CCCC3=O)C[C@@H]2C(C)C)n1 | -2.14 |

| Structure (SMILES) | cytotoxicity at 10 µM [%] |
| --- | --- |
| NC(=O)c1cc2c(nc1Oc1cccc(CN3CCCC3)c1F)CCC2 | -1.47 |
| CCc1cc(N2CCC(NC3CN4CCC3CC4)CC2)nc(N(C)C)n1 (stereo not given) | -2.12 |
| Cc1ccc(NC(=O)c2coc(C)n2)c(C)c1 | -4.94 |
| COc1ccc(-n2ccc(C(=O)NCCN3CCCC(C)C3)n2)cc1 (stereo not given) | -0.0158 |
| CC(C)c1nccn1C1CCCN(C(=O)CCc2cscn2)C1 (stereo not given) | -7.81 |
| CC(=O)N1CCCN(C(=O)c2ccc(=O)n(C)c2)c2ccccc21 | -10.4 |
| CN1CCOC(CN(C(=O)CCc2cnn(C)c2)c2nccs2)C1 (stereo not given) | -10.2 |
| Nc1cc2c(nn1)CCN(C(=O)CCC1CCCCC1)C2 | 6.5 |
| CCc1nc(CC(=O)N2CCCCC2Cn2cccn2)cs1 (stereo not given) | -17.6 |
| CC(NC(=O)NCCCN(C)S(C)(=O)=O)c1ccc(Cl)cc1 (stereo not given) | -2.24 |
| c1cc(CNCC2CNc3ccnn3C2)cc(N2CCOCC2)n1 (stereo not given) | -5.13 |
| CNC(=O)C1CCN(C(=O)CCn2cccn2)CC1 | -3.76 |
| CCC(CN1CCOCC1)n1cncc1-c1ccc2c(c1)CCN2CC (stereo not given) | 14.9 |
| COc1ccc(CN2CC[C@@H]3[C@H]2CCC(=O)N3c2cnn(C)c2)cc1 | 17.4 |
| CCOCc1cncc2c1CCN(C(=O)c1cscn1)C2 | -107 |
| Fc1cnc(N2C[C@@H]3C[C@@H](c4nc(C5CC5)cs4)O[C@@H]3C2)nc1 | 22.8 |
| CN(Cc1ccco1)C[C@H]1OC[C@@H]2CCN(Cc3ccsc3)C[C@@H]21 | -3.2 |
| COc1ccc(C[C@H]2CN(c3nnc(C)s3)CC[C@H]2OC)cc1 | 8.04 |
| COc1ccc(CNc2c(C)nn(C(C)C)c2C)cc1OC | -38.5 |
| CC1CCN(C(=O)[C@@H]2CC[C@@H]3[C@@H](CCN3c3ncc(F)cn3)O2)CC1 | -0.359 |
| CCn1nnc2c1C(COCCN(C)C)CN(Cc1ccco1)C2 (stereo not given) | 1.86 |
| c1cc(CN2CCO[C@H]3[C@H](OCC4CCCC4)CC[C@@H]32)ccn1 | 13.9 |
| CNC(=O)C1CCC2(CCN(c3nncs3)CC2)CO1 (stereo not given) | 6.01 |
| CN(C)C1CCN(C(=O)c2cc(-c3ccn(C)n3)n3ccccc23)CC1 | -117 |
| CNC(=O)N1C[C@@H]2C[C@H](C(=O)Nc3ccccc3)[C@H](C1)O2 | -2.24 |
| CCc1ncc(CN2C[C@@H]3CC[C@H]2CN(C(=O)C2CCC2)C3)cn1 | 4.96 |
